Source: ChEMBL document CHEMBL3425438, “Investigation of (E)-3-[4-(2-Oxo-3-aryl-chromen-4-yl)oxyphenyl]acrylic Acids as Oral Selective Estrogen Receptor Down-Regulators” (J Med Chem, 2015)
≈ marks a conversion by molar mass, not a printed value.

How the values were obtained:
[1] = Dissociation constant, pKa of the compound by potentiometric analysis […] phenol; format: physicochemical
Procedure, shortened: (§1)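 pKa (acid and phenol) by potentiometric titration.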

[2] = Volume of distribution at steady state in Alderley Park Han Wistar rat at 0.5 mg/kg, iv; format: ADME, organism-based; parameters: dose 0.5 mg/kg, route intravenous; conditions: in vivo, read-out: Vdss
Procedure, shortened: (§2)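 Fed CD-1 mice or Alderley Park Han Wistar rats, two animals per study; IV 0.5 mg/kg as aqueous solution of DMSO and cyclodextrin; clearance and Vss derived.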

[3] = Intrinsic clearance in mouse hepatocytes measured per 10^6 cells; format: ADME, cell-based, Hepatocyte; conditions: read-out: CLH
[4] = Thermodynamic solubility of the compound in 0.1 M aqueous phosphate buffer at 25 degC at pH 7.4 after 24 hrs; format: physicochemical; conditions: read-out: Therm_solubility
[5] = Apparent permeability from apical to basolateral side in human Caco2 cells; format: ADME, cell-based; conditions: Caco-2
[6] = Intrinsic clearance in rat hepatocytes measured per 10^6 cells; format: ADME, cell-based, Hepatocyte; conditions: read-out: CLH
[7] = Oral bioavailability in Alderley Park Han Wistar rat at 5 mg/kg using HPMC/tween suspension; format: ADME, organism-based; conditions: in vivo
Procedure, shortened: (§3)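 Fed Han Wistar rats, two per study; oral HPMC/tween suspension at 1, 5 or 50 mg/kg as stated per line; IV reference 0.5 mg/kg in aqueous DMSO/cyclodextrin.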

[8] = Octanol-buffer partition coefficient, log D of the compound at ratio of 1:100 at pH 7.4 by shake-flask method; format: physicochemical
[9] = Free plasma concentration in rat by LC-UV-MS analysis; format: ADME, cell-free
Procedure, shortened: (§4)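 Equilibrium dialysis in plasma of the matching species at 37 °C; free and bound concentrations quantified by LC-UV-MS; reported as % free.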

MCF7 = assay: Inhibition of cell proliferation in human MCF7 cells after 7 days by laser scanning imaging cytometer analysis; format: functional, cell-based; conditions: MCF7, 168 h
Procedure, shortened: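 MCF-7 cells plated in reduced-serum medium the day before; concentration response for 7 days; cell number by nucleic acid stain, read on laser scanning imaging cytometer; EC50 for decrease in proliferation.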

[10] = Intrinsic clearance in human hepatocytes measured per 10^6 cells; format: ADME, cell-based, Hepatocyte; conditions: read-out: CLH
[11] = Free plasma concentration in human by LC-UV-MS analysis; format: ADME, cell-free; procedure, shortened: as §4
[12] = Dissociation constant, pKa of the compound in acidic medium by potentiometric analysis; format: physicochemical; procedure, shortened: as §1
Estrogen receptor [13] = target: T1, Estrogen receptor (Homo sapiens, UniProt P03372); assay: Suppression of ER alpha in human MCF7 cells after 24 hrs by immunostaining analysis; format: cell-based
T1 sequence (P03372 whole entry): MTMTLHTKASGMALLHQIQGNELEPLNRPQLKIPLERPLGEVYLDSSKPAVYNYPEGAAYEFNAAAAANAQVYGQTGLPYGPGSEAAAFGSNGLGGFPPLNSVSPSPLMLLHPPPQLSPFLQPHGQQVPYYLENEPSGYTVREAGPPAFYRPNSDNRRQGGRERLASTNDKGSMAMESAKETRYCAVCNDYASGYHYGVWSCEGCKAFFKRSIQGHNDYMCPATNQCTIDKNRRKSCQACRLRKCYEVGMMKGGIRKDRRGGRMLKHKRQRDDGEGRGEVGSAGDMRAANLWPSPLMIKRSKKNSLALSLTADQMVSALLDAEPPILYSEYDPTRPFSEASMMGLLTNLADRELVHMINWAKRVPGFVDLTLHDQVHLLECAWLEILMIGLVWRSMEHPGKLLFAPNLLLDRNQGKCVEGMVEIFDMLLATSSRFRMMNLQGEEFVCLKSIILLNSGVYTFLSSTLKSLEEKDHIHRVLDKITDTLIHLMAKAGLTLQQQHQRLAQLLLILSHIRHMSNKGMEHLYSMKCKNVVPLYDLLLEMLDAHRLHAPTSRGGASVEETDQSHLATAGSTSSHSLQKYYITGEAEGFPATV

Estrogen receptor [14] = target: T1, Estrogen receptor; assay: Binding affinity to ER alpha (unknown origin) by LanthaScreen TR-FRET competitive binding assay
Procedure, shortened: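 LanthaScreen TR-FRET ERα competitive binding; 12-point half-log concentration response; TR-FRET emission ratio read on microplate reader; IC50 reported.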

[15] = Clearance in Alderley Park Han Wistar rat at 0.5 mg/kg, iv; format: ADME, organism-based; parameters: dose 0.5 mg/kg, route intravenous; conditions: in vivo
[16] = Free plasma concentration in mouse by LC-UV-MS analysis; format: ADME, cell-free; procedure, shortened: as §4
Estrogen receptor [17] = target: T1, Estrogen receptor; assay: Antagonist activity at ER alpha in human MCF7 cells assessed as inhibition of estradiol-induced PR expression treated for 24 hrs after incubation with estradiol for 30 mins by laser scanning imaging cytometer analysis; format: cell-based
[18] = Drug metabolism in rat hepatocytes assessed as formation of glucuronide conjugates by LC-UV-MS analysis; format: ADME, cell-based, Hepatocyte
[19] = Oral bioavailability in CD-1 mouse at 20 mg/kg using propylene glycol suspension; format: ADME, organism-based; conditions: in vivo
Procedure, shortened: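 Fed CD-1 mice, two per study; oral 20 mg/kg propylene glycol suspension; IV reference 0.5 mg/kg aqueous DMSO/cyclodextrin.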

[20] = Volume of distribution at steady state in CD-1 mouse at 0.5 mg/kg, iv; format: ADME, organism-based; parameters: dose 0.5 mg/kg, route intravenous; conditions: in vivo, read-out: Vdss; procedure, shortened: as §2
[21] = Clearance in CD-1 mouse at 0.5 mg/kg, iv; format: ADME, organism-based; parameters: dose 0.5 mg/kg, route intravenous; conditions: in vivo
[22] = Oral bioavailability in Alderley Park Han Wistar rat at 2 mg/kg using propylene glycol solution; format: ADME, organism-based; conditions: in vivo
Procedure, shortened: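 Fed Han Wistar rats, two per study; oral 2 mg/kg propylene glycol solution; IV reference 0.5 mg/kg aqueous DMSO/cyclodextrin.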

[23] = Dissociation constant, pKa of the compound by potentiometric analysis; format: physicochemical; procedure, shortened: as §1
[24] = Oral bioavailability in Alderley Park Han Wistar rat at 1 mg/kg using HPMC/tween suspension; format: ADME, organism-based; conditions: in vivo; procedure, shortened: as §3
Estrogen receptor [25] = target: T1, Estrogen receptor; assay: Agonist activity at ER alpha in human MCF7 cells assessed as PR gene expression after 24 hrs by laser scanning imaging cytometer analysis; format: cell-based; conditions: read-out: IC50 (the source's name)
[26] = Drug metabolism in rat hepatocytes assessed as oxidation metabolite formation by LC-UV-MS analysis; format: ADME, cell-based, Hepatocyte
[27] = Oral bioavailability in CD-1 mouse at 50 mg/kg using 0.5% polysorbate suspension; format: ADME, organism-based; conditions: in vivo
Procedure, shortened: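 Fed CD-1 mice, two per study; oral 50 mg/kg 0.5% polysorbate suspension; IV reference 0.5 mg/kg aqueous DMSO/cyclodextrin.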

[28] = Oral bioavailability in Alderley Park Han Wistar rat at 1 mg/kg using 5% DMSO, 95% of a 30% aqueous cyclodextrin solution; format: ADME, organism-based; conditions: in vivo
Procedure, shortened: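 Fed Han Wistar rats, two per study; oral 1 mg/kg solution in 5% DMSO, 95% of a 30% aqueous cyclodextrin solution; IV reference 0.5 mg/kg in aqueous DMSO/cyclodextrin.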

[29] = Drug metabolism in rat hepatocytes assessed as formation of acyl glucuronide conjugates by LC-UV-MS analysis; format: ADME, cell-based, Hepatocyte
[30] = Drug metabolism in rat hepatocytes assessed as formation of sulphate metabolite by LC-UV-MS analysis; format: ADME, cell-based, Hepatocyte
[31] = target: Voltage-gated inwardly rectifying potassium channel KCNH2 (Homo sapiens, UniProt Q12809); assay: Inhibition of hERG channel by electrophysiology; format: toxicity
Voltage-gated inwardly rectifying potassium channel KCNH2, sequence (Q12809 whole entry): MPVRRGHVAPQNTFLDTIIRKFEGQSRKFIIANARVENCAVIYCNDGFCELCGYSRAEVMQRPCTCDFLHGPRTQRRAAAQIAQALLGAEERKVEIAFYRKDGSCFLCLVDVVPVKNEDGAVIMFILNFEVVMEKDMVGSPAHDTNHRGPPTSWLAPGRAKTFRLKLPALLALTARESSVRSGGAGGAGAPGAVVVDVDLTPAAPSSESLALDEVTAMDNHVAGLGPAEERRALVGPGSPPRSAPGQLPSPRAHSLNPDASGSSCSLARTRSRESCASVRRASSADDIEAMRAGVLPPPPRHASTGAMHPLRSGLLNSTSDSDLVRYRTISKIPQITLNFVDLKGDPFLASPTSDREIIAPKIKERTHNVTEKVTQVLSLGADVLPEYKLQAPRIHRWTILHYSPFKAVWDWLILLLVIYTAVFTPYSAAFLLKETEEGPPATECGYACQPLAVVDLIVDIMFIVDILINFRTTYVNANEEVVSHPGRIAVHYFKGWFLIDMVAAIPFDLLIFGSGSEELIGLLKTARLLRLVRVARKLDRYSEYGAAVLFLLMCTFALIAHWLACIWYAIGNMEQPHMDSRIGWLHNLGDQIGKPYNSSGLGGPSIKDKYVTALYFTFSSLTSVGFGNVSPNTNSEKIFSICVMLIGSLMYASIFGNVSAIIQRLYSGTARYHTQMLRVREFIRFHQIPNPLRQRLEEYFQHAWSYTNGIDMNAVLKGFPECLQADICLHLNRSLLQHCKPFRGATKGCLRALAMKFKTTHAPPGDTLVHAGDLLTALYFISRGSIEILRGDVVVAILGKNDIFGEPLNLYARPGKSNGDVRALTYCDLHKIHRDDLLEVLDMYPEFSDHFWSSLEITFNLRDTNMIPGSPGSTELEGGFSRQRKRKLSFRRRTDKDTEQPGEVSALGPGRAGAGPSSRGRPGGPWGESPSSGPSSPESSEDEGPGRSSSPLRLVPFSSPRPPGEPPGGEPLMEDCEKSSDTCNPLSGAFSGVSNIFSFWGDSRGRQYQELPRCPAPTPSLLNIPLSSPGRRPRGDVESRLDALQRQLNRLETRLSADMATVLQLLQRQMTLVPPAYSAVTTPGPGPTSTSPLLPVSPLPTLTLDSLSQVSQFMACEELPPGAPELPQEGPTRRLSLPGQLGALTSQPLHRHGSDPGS

[32] = Oral bioavailability in Alderley Park Han Wistar rat at 50 mg/kg using HPMC/tween suspension; format: ADME, organism-based; conditions: in vivo; procedure, shortened: as §3

Compound | pKa [1] | Vd [2] | hepatocyte CLint [3] | solubility thermodynamic at 24 h [4] | Papp A→B [5] | hepatocyte CLint [6] | logD [8] | fraction unbound [9] | EC50 (MCF7) | hepatocyte CLint [10] | fraction unbound [11] | IC50 (Estrogen receptor [13]) | IC50 (Estrogen receptor [14]) | clearance [15] | fraction unbound [16] | IC50 (Estrogen receptor [17]) | further results
Cc1cc(F)ccc1-c1c(Oc2ccc(/C=C/C(=O)O)cc2)c2ccc(O)cc2oc1=O | 7.1 | 0.9 L/kg | 68 µL/min/1e6 cells | > 2000 µM | 19 ×10⁻⁶ cm/s | 50 µL/min/1e6 cells | 1.6 | 0.0051 | 4.5 nM | 32 µL/min/1e6 cells | 0.0025 | 21 nM | 0.4 nM | 35 mL/min/kg | 0.028 | 27 nM | bioavailability [7]: 5%; pKa [12]: 3.9
Cc1cc(F)ccc1-c1c(Cc2ccc(/C=C/C(=O)O)cc2)c2c(F)cc(O)cc2oc1=O | 7.2 | – | – | – | – | 69 µL/min/1e6 cells | 1.6 | – | – | 14 µL/min/1e6 cells | – | 55 nM | 1.3 nM | – | – | – | Drug metabolism [18]: metabolite_detected
O=C(O)/C=C/c1ccc(Cc2c(-c3ccccc3)c(=O)oc3cc(O)ccc23)cc1 | 7.7 | 1.4 L/kg | 87 µL/min/1e6 cells | 470 µM (≈ 187 µg/mL) | 10 ×10⁻⁶ cm/s | 120 µL/min/1e6 cells | 1.5 | 0.0098 | 260 nM | 18 µL/min/1e6 cells | 0.012 | 1180 nM | 8.1 nM | 67 mL/min/kg | 0.012 | 1500 nM | bioavailability [19]: 0%; bioavailability [7]: 67%; Vd [20]: 4.7 L/kg; pKa [12]: 4.4; clearance [21]: 210 mL/min/kg; bioavailability [22]: 0%
Cc1cc(OC(F)(F)F)ccc1-c1c(Oc2ccc(/C=C/C(=O)O)cc2)c2ccccc2oc1=O | – | 1.7 L/kg | – | > 470 µM | 39 ×10⁻⁶ cm/s | 19 µL/min/1e6 cells | 2.5 | 0.0032 | 20 nM | 7 µL/min/1e6 cells | 0.0016 | 100 nM | 15 nM | 15 mL/min/kg | – | 180 nM | pKa [23]: 3.7; bioavailability [24]: 35%; EC50 (Estrogen receptor [25]): > 3100 nM
Cc1cc(F)ccc1-c1c(Cc2ccc(/C=C/C(=O)O)cc2)c2ccc(CO)cc2oc1=O | – | – | – | – | – | 81 µL/min/1e6 cells | 1.2 | – | – | 14 µL/min/1e6 cells | – | 1000 nM | 100 nM | – | – | – | Drug metabolism [26]: metabolite_detected
CC/C(=C(\c1ccccc1)c1ccc(/C=C/C(=O)O)cc1)c1ccccc1 | – | 0.5 L/kg | – | – | – | – | – | < 0.0001 | 300 nM | – | < 0.002 | – | – | – | 0.064 | – | Vd [20]: 1.1 L/kg; bioavailability [27]: 62%; bioavailability [28]: 68%
O=C(O)/C=C/c1ccc(Cc2c(-c3ccc(F)cc3)c(=O)oc3cc(O)ccc23)cc1 | – | – | – | – | – | – | – | – | – | – | – | 1280 nM | 9 nM | – | – | – | Drug metabolism [18]: metabolite_detected; Drug metabolism [29]: metabolite_detected; Drug metabolism [30]: metabolite_detected
Cc1cc(F)ccc1-c1c(Oc2ccc(/C=C/C(=O)O)cc2)c2ccccc2oc1=O | – | 0.47 L/kg | – | > 1500 µM | 47 ×10⁻⁶ cm/s | 27 µL/min/1e6 cells | 2 | 0.014 | – | 9 µL/min/1e6 cells | 0.005 | 248 nM | 72 nM | 23 mL/min/kg | – | 330 nM | pKa [23]: 5.3; bioavailability [24]: 47%; IC50 [31]: > 100000 nM
Cc1cc(OC(F)(F)F)ccc1-c1c(Oc2ccc(/C=C/C(=O)O)cc2)c2ccc(O)cc2oc1=O | 8.2 | 0.7 L/kg | 9 µL/min/1e6 cells | 97 µM (≈ 48.3 µg/mL) | 15 ×10⁻⁶ cm/s | 41 µL/min/1e6 cells | 2.1 | 0.0037 | < 0.1 nM | 11 µL/min/1e6 cells | 0.0012 | 2.7 nM | 0.5 nM | 38 mL/min/kg | 0.0084 | 3.9 nM | bioavailability [32]: 0%; IC50 [31]: > 100000 nM
